These results are taken from ChEMBL document CHEMBL3425443, “Improved angiostatic activity of dasatinib by modulation with hydrophobic chains” (ACS Med Chem Lett, 2015).

The test system of one test is HEK293. The experiment in a line: Cytotoxicity against human HEK293 cells after 72 hrs by MTT assay. Particulars: HEK293, 72 h. It is filed as cell-based. The procedure, abridged: (§1)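 Proliferation inhibition measured in human A2780 ovarian carcinoma, ECRF24 immortalized endothelial and HEK-293 embryonic kidney cells; IC50 values in μM reported as means ± SD.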
On the technique in general: Tetrazolium dyes change colour on reduction, which living cells bring about.

Test [1] is described as follows: Cytotoxicity against human ECRF24 cells after 72 hrs by MTT assay. It is filed as functional, cell-based. The note with it: ECRF24, 72 h. A digest of the protocol:
as §1

The next test deals with A2780. The experiment in a line: Cytotoxicity against human A2780 cells after 72 hrs by MTT assay. Type of test: functional, cell-based. The note with it: A2780, 72 h. The procedure, abridged: as §1
The nature of test [2]: Angiostatic activity in human ECRF24 cells assessed as inhibition of cell migration at 50 uM after 7 hrs by laser scanner cytometry based wound closure assay. Type of test: functional. Particulars: ECRF24, 7 h. A digest of the protocol: (§2)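 ECRF24 endothelial monolayers wounded, then incubated 7 h with compound across a concentration range; wound closure quantified to give migration inhibition. Error bars are standard error of the mean; significance set at p < 0.05 and p < 0.01.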

Test [3] in a line: Selectivity index, ratio of cytotoxic IC50 for HEK293 cells to antiangiogenic activity in chicken embryo chorioallantoic membrane model.
In another test the test system is Chorioallantoic membrane. The test is described as follows: Antiangiogenic activity in chicken embryo chorioallantoic membrane model assessed as inhibition of vasculature formation at 20 uM, iv dosed for 3 consecutive days by FITC-dextran fluorescence angiography. Type of test: functional, Gallus gallus.
For a further test, the system named is ECRF24. The experiment in a line: Angiostatic activity in human ECRF24 cells assessed as inhibition of cell migration after 7 hrs by laser scanner cytometry based wound closure assay. It is filed as functional. The procedure, abridged:
as §2

What is called IC50 is the concentration that inhibits the measured activity by half. The low end stands for greater potency in that assay, the high end for weaker potency in that assay. In the case of `CCCCCCCCCCCCCCCCCCOC(=O)CCC(=O)OCCN1CCN(c2cc(Nc3ncc(C(=O)Nc4c(C)cccc4Cl)s3)nc(C)n2)CC1`, the IC50 with HEK293 was > 500 µM; in test [1] it was 105 µM; in the test on A2780 it was 108 µM.
One may read the inhibition as how much of the control response was suppressed. With `Cc1nc(Nc2ncc(C(=O)Nc3c(C)cccc3Cl)s2)cc(N2CCN(CCOC(=O)CCCC(=O)OCCC(F)(F)C(F)(F)C(F)(F)C(F)(F)C(F)(F)C(F)(F)C(F)(F)C(F)(F)F)CC2)n1`, in test [2], the inhibition at 50 µM turned out to be 15%. Moreover, the IC50 in the test on HEK293 was > 500 µM; in test [1], 57 µM; in the test on A2780, 121 µM. Besides, the “Selectivity Index” value in test [3] is listed as 25. In the test on Chorioallantoic membrane, the “inhibition (INH)” value came to 45%. The inhibition entry in the test with ECRF24 was “Dose-dependent effect”.
As to `Cc1nc(Nc2ncc(C(=O)Nc3c(C)cccc3Cl)s2)cc(N2CCN(CCOC(=O)CCCC(=O)OCCC(F)(F)C(F)(F)C(F)(F)C(F)(F)C(F)(F)C(F)(F)C(F)(F)C(F)(F)C(F)(F)C(F)(F)F)CC2)n1`, the IC50 in the test with HEK293 was > 500 µM; in test [1], 102 µM; with A2780, > 500 µM.
On to `Cc1nc(Nc2ncc(C(=O)Nc3c(C)cccc3Cl)s2)cc(N2CCN(CCOC(=O)CCCC(=O)OCCC(F)(F)C(F)(F)C(F)(F)C(F)(F)C(F)(F)C(F)(F)F)CC2)n1`, for which the values for the IC50 (in the test on HEK293; in test [1]; in the test with A2780) were > 500 µM, > 500 µM and 28.3 µM, respectively.
In the case of `CCCCCCCCCCCCOC(=O)CCC(=O)OCCN1CCN(c2cc(Nc3ncc(C(=O)Nc4c(C)cccc4Cl)s3)nc(C)n2)CC1`, the results for the concentration for half-maximal inhibition (IC50) (with HEK293; in test [1]; in the test on A2780) were > 500 µM, 27 µM and 45 µM, respectively.
For `CCCCCCCCOC(=O)CCC(=O)OCCN1CCN(c2cc(Nc3ncc(C(=O)Nc4c(C)cccc4Cl)s3)nc(C)n2)CC1`, the 50% inhibitory concentration (IC50) in the test on HEK293 was 52 µM; in test [1] it was 7.8 µM; in the test on A2780, 10.6 µM.
As to `Cc1nc(Nc2ncc(C(=O)Nc3c(C)cccc3Cl)s2)cc(N2CCN(CCOC(=O)CCC(=O)OCCC(F)(F)C(F)(F)C(F)(F)C(F)(F)C(F)(F)C(F)(F)C(F)(F)C(F)(F)C(F)(F)C(F)(F)F)CC2)n1`, the results for the half-inhibitory concentration (IC50) (with HEK293; in test [1]; in the test on A2780) were > 500 µM, 24 µM and 90 µM, respectively. Further, the “inhibition (INH)” value in the test on Chorioallantoic membrane turned out to be 18%.
As for `CCCCCCCCCCOC(=O)CCCC(=O)OCCN1CCN(c2cc(Nc3ncc(C(=O)Nc4c(C)cccc4Cl)s3)nc(C)n2)CC1`, the IC50 in the test on HEK293 worked out at 29 µM; in test [1], 34 µM; in the test on A2780, 119 µM.
For `CCCCCCCCCCCCCCCCCCOC(=O)CCCC(=O)OCCN1CCN(c2cc(Nc3ncc(C(=O)Nc4c(C)cccc4Cl)s3)nc(C)n2)CC1`, in that order: > 500 µM, 101 µM and 125 µM.
With `Cc1nc(Nc2ncc(C(=O)Nc3c(C)cccc3Cl)s2)cc(N2CCN(CCO)CC2)n1.O` [DASATINIB], the inhibition at 50 µM in test [2] turned out to be 65%. Besides, the IC50 in the test with HEK293 stood at 14.3 µM; in test [1] it was 5.7 µM; with A2780, 8.7 µM. Further, in the test on Chorioallantoic membrane, the “inhibition (INH)” value was 8%. In addition, the inhibition entry with ECRF24 was “Dose-dependent effect”.
Consider `CCCCCCCCCCCCOC(=O)CCCC(=O)OCCN1CCN(c2cc(Nc3ncc(C(=O)Nc4c(C)cccc4Cl)s3)nc(C)n2)CC1`, for which the IC50 in the test with HEK293 is > 500 µM; in test [1] it was 135 µM; in the test with A2780, 53 µM.
Taken in the same sequence, the figures for `Cc1nc(Nc2ncc(C(=O)Nc3c(C)cccc3Cl)s2)cc(N2CCN(CCOC(=O)CCC(=O)OCCC(F)(F)C(F)(F)C(F)(F)C(F)(F)C(F)(F)C(F)(F)C(F)(F)C(F)(F)F)CC2)n1` were > 500 µM, 96 µM and 118 µM.
Turning to `CCCCCCCCCCOC(=O)CCC(=O)OCCN1CCN(c2cc(Nc3ncc(C(=O)Nc4c(C)cccc4Cl)s3)nc(C)n2)CC1`, the concentration for half-maximal inhibition (IC50) with HEK293 was determined as 46 µM; in test [1] it was 30 µM; in the test on A2780 it was 22.5 µM.
Consider `CCCCCCCCOC(=O)CCCC(=O)OCCN1CCN(c2cc(Nc3ncc(C(=O)Nc4c(C)cccc4Cl)s3)nc(C)n2)CC1`, for which the half-maximal inhibitory concentration (IC50) in the test with HEK293 was found to be 18 µM; in test [1], 18 µM; with A2780 it was 12 µM.
For the compound `Cc1nc(Nc2ncc(C(=O)Nc3c(C)cccc3Cl)s2)cc(N2CCN(CCOC(=O)CCC(=O)OCCC(F)(F)C(F)(F)C(F)(F)C(F)(F)C(F)(F)C(F)(F)F)CC2)n1`, the concentration for half-maximal inhibition (IC50) in the test on HEK293 is 58 µM; in test [1], 122 µM; in the test on A2780, 130 µM.
